According to ChEMBL document CHEMBL4819040, “Limonoids from Guarea guidonia and Cedrela odorata: Heat Shock Protein 90 (Hsp90) Modulator Properties of Chisomicine D” (J Nat Prod, 2021):
Active and inactive are the calls of the source. The rule behind the calls is not given here.

What was measured:
[1] = target: T1, Heat shock protein HSP 90-alpha (Homo sapiens, UniProt P07900); test: Binding affinity to recombinant human HSP90alpha by surface plasmon resonance analysis
[2] = target: T1, Heat shock protein HSP 90-alpha; test: Effect on HSP90alpha in human U-937 cells assessed as p-JNK p46 protein level at 20 uM after 48 hrs by Western blot analysis (reference value: 1.06); type: cell-based; details: filed as modulator
How it was run: (§1)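 U937 cells (RPMI 1640, 10% FBS, 37 °C, 5% CO2) treated 48 h at 10, 20 or 30 μM, DMSO vehicle ≤0.3%. RIPA lysates, Bradford protein assay, SDS-PAGE, nitrocellulose, HRP secondary with ECL detection. GAPDH loading control, densitometry normalized. Run in duplicate.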

[3] = target: T1, Heat shock protein HSP 90-alpha; test: Effect on HSP90alpha in human U-937 cells assessed as ERK2 protein level at 30 uM after 48 hrs by Western blot analysis (reference value: 0.69); type: cell-based; details: filed as modulator; how it was run: as §1
[4] = target: T1, Heat shock protein HSP 90-alpha; test: Effect on HSP90alpha in human U-937 cells assessed as HSP90 protein level at 20 uM after 48 hrs by Western blot analysis (reference value: 1.12); type: cell-based; details: filed as modulator; how it was run: as §1
[5] = target: T1, Heat shock protein HSP 90-alpha; test: Effect on HSP90alpha in human U-937 cells assessed as JNK p46 protein level at 10 uM after 48 hrs by Western blot analysis (reference value: 1.22); type: cell-based; details: filed as modulator; how it was run: as §1
[6] = target: T1, Heat shock protein HSP 90-alpha; test: Effect on HSP90alpha in human U-937 cells assessed as JNK p54 protein level at 10 uM after 48 hrs by Western blot analysis (reference value: 2.45); type: cell-based; details: filed as modulator; how it was run: as §1
[7] = target: T1, Heat shock protein HSP 90-alpha; test: Effect on HSP90alpha in human U-937 cells assessed as JNK p46 protein level at 30 uM after 48 hrs by Western blot analysis (reference value: 1.22); type: cell-based; details: filed as modulator; how it was run: as §1
[8] = target: T1, Heat shock protein HSP 90-alpha; test: Effect on HSP90alpha in human U-937 cells assessed as p-JNK p54 protein level at 10 uM after 48 hrs by Western blot analysis (reference value: 2.22); type: cell-based; details: filed as modulator; how it was run: as §1
[9] = system: U-937; test: Induction of apoptosis in human U-937 cells assessed as viable cells at 20 uM after 48 hrs by AnnexinV-FITC/propidium iodide staining based flow cytometry (reference value: 82.7 %); type: functional; details: read-out: Activity
[10] = system: U-937; test: Induction of cell cycle arrest in human U937 cells assessed as CDC2 protein expression at 10 uM by Western blotting analysis (reference value: 1.22); type: functional
How it was run: (§2)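 U937 cells given vehicle (DMSO) or 10 or 20 μM. RIPA whole-cell lysates (protease/phosphatase inhibitors) resolved by SDS-PAGE, blotted to nitrocellulose, ECL detection. Targets: pro-caspase 3/caspase 3 or p-CDC2 (p34)/CDC2. Densitometry normalized. Duplicate experiments.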

[11] = target: T1, Heat shock protein HSP 90-alpha; test: Effect on HSP90alpha in human U-937 cells assessed as p-ERK2 protein level at 10 uM after 48 hrs by Western blot analysis (reference value: 1.67); type: cell-based; details: filed as modulator; how it was run: as §1
[12] = system: U-937; test: Induction of apoptosis in human U-937 cells assessed as late apoptotic cells at 20 uM after 48 hrs by AnnexinV-FITC/propidium iodide staining based flow cytometry (reference value: 12.4 %); type: functional
[13] = system: U-937; test: Induction of cell cycle arrest in human U937 cells assessed as decrease in cells at S phase at 20 uM incubated for 48 hrs PI staining based flow cytometric analysis (reference value: 23.6 %); type: functional; design: scale not given: the % may be the effect or the level left
[14] = target: T1, Heat shock protein HSP 90-alpha; test: Effect on HSP90alpha in human U-937 cells assessed as JNK p46 protein level at 20 uM after 48 hrs by Western blot analysis (reference value: 1.22); type: cell-based; details: filed as modulator; how it was run: as §1
[15] = target: T1, Heat shock protein HSP 90-alpha; test: Effect on HSP90alpha in human U-937 cells assessed as ERK2 protein level at 10 uM after 48 hrs by Western blot analysis (reference value: 0.69); type: cell-based; details: filed as modulator; how it was run: as §1
[16] = target: T1, Heat shock protein HSP 90-alpha; test: Effect on HSP90alpha in human U-937 cells assessed as HSP70 protein level at 30 uM after 48 hrs by Western blot analysis (reference value: 0.83); type: cell-based; details: filed as modulator; how it was run: as §1
[17] = system: U-937; test: Induction of cell cycle arrest in human U937 cells assessed as G1 phase cells at 20 uM incubated for 48 hrs PI staining based flow cytometric analysis (reference value: 60.8 %); type: functional
[18] = target: T1, Heat shock protein HSP 90-alpha; test: Effect on HSP90alpha in human U-937 cells assessed as HSP90 protein level at 30 uM after 48 hrs by Western blot analysis (reference value: 1.12); type: cell-based; details: filed as modulator; how it was run: as §1
[19] = target: T1, Heat shock protein HSP 90-alpha; test: Effect on HSP90alpha in human U-937 cells assessed as HSP70 protein level at 20 uM after 48 hrs by Western blot analysis (reference value: 0.83); type: cell-based; details: filed as modulator; how it was run: as §1
[20] = target: T1, Heat shock protein HSP 90-alpha; test: Effect on HSP90alpha in human U-937 cells assessed as ERK2 protein level at 20 uM after 48 hrs by Western blot analysis (reference value: 0.69); type: cell-based; details: filed as modulator; how it was run: as §1
[21] = system: U-937; test: Induction of apoptosis in human U-937 cells assessed as early apoptotic cells at 20 uM after 48 hrs by AnnexinV-FITC/propidium iodide staining based flow cytometry (reference value: 4.90 %); type: functional
[22] = system: U-937; test: Induction of apoptosis in human U-937 cells assessed as necrotic cells at 20 uM after 48 hrs by AnnexinV-FITC/propidium iodide staining based flow cytometry (reference value: 0 %); type: functional
[23] = Cytotoxicity against human PBMC cells assessed as cell viability after 48 hrs by MTT assay; type: cell-based
How it was run: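 PBMCs isolated from healthy-donor buffy coats on Ficoll-Hypaque gradients, exposed to 30 μM or DMSO for 48 h. Viability read by MTT (absorbance 550 nm). Technical triplicates, repeated twice.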

[24] = system: U-937; test: Induction of cell cycle arrest in human U937 cells assessed as increase in cells at G2 phase at 20 uM incubated for 48 hrs PI staining based flow cytometric analysis (reference value: 11.1 %); type: functional
[25] = target: T1, Heat shock protein HSP 90-alpha; test: Effect on HSP90alpha in human U-937 cells assessed as HSP70 protein level at 10 uM after 48 hrs by Western blot analysis (reference value: 0.83); type: cell-based; details: filed as modulator; how it was run: as §1
[26] = system: U-937; test: Induction of apoptosis in human U-937 cells assessed as cleavage of pro-caspase at 20 uM by Western blotting analysis; type: functional, cell-based; how it was run: as §2
[27] = target: T1, Heat shock protein HSP 90-alpha; test: Effect on HSP90alpha in human U-937 cells assessed as HSP90 protein level at 10 uM after 48 hrs by Western blot analysis (reference value: 1.12); type: cell-based; details: filed as modulator; how it was run: as §1
[28] = target: T1, Heat shock protein HSP 90-alpha; test: Inhibition of HSP90alpha (unknown origin) at 10 to 20 uM; details: dose 10-20 µM
[29] = system: U-937; test: Induction of cell cycle arrest in human U937 cells assessed as phosphorylated CDC2 expression at 10 uM by Western blotting analysis (reference value: 1.07); type: functional; how it was run: as §2
[30] = system: U-937; test: Induction of cell cycle arrest in human U937 cells assessed as phosphorylated CDC2 expression at 20 uM by Western blotting analysis (reference value: 1.07); type: functional; how it was run: as §2
[31] = system: U-937; test: Induction of cell cycle arrest in human U937 cells assessed as CDC2 protein expression at 20 uM by Western blotting analysis (reference value: 1.22); type: functional; how it was run: as §2
[32] = target: T1, Heat shock protein HSP 90-alpha; test: Effect on HSP90alpha in human U-937 cells assessed as p-JNK p46 protein level at 10 uM after 48 hrs by Western blot analysis (reference value: 1.06); type: cell-based; details: filed as modulator; how it was run: as §1
[33] = target: T1, Heat shock protein HSP 90-alpha; test: Effect on HSP90alpha in human U-937 cells assessed as p-JNK p46 protein level at 30 uM after 48 hrs by Western blot analysis (reference value: 1.06); type: cell-based; details: filed as modulator; how it was run: as §1

Structure (SMILES): CC(=O)O[C@H]1C[C@@]2(C)[C@H](C3=CC(=O)O[C@@H]3O)OC(=O)[C@H]3O[C@]32[C@@]2(C)[C@H]1[C@@]1(C)[C@@H](OC(C)=O)CC(=O)OC(C)(C)[C@@H]1C[C@H]2OC(C)=O
- Kd [1]: Not Active

Structure (SMILES): CC(=O)O[C@H]1CC(=O)OC(C)(C)[C@@H]2C[C@@H](OC(C)=O)[C@@]3(C)C4=CC[C@@H](C(O)(CO)CCO)[C@]4(C)CC[C@@H]3[C@@]12C (stereo partly specified)
- Kd [1]: Not Active

Structure (SMILES): COC(=O)C[C@H]1C(C)(C)[C@H](OC(=O)C(O)C(C)C)[C@@H]2C=C3C4CC(=O)O[C@@H](c5ccoc5)[C@]4(C)CC[C@@H]3[C@@]1(C)C2=O (stereo partly specified)
- Kd [1]: Not Active

Structure (SMILES): C=C(C)C(=O)O[C@@H]1/C=C\[C@]2(O)C3=CC(=O)O[C@@H](c4ccoc4)[C@]3(C)CC[C@]2(O)[C@]2(C)C(=O)C[C@@]1(C)[C@@H]2CC(=O)OC
- Kd [1]: Not Active

Structure (SMILES): CC(=O)O[C@H]1C[C@@]2(C)[C@H](C3=CC(=O)O[C@@H]3O)OC(=O)[C@H]3O[C@]32[C@@]2(C)[C@H]1[C@@]1(C)C=CC(=O)OC(C)(C)[C@@H]1C[C@H]2OC(C)=O
- Kd [1]: Not Active

Structure (SMILES): CC(=O)O[C@H]1C[C@@]2(C)[C@H](c3ccoc3)OC(=O)[C@H]3O[C@]32[C@@]2(C)[C@H]1[C@@]1(C)[C@@H](OC(C)=O)CC(=O)OC(C)(C)[C@@H]1C[C@H]2OC(C)=O
- Kd [1]: Not Active

Structure (SMILES): COC(=O)C[C@H](OC(C)=O)[C@]1(C)[C@H]2[C@@H](OC(C)=O)C[C@@]3(C)[C@H](c4ccoc4)OC(=O)[C@H]4O[C@]43[C@]2(C)[C@H](OC(C)=O)C[C@H]1C(C)(C)O
- Kd [1]: Not Active

Structure (SMILES): C/C=C(\C)C(=O)O[C@@H]1/C=C\C2=C3CC(=O)O[C@@H](c4ccoc4)[C@]3(C)CC[C@]2(O)[C@]2(C)C(=O)C[C@@]1(C)[C@@H]2CC(=O)OC (relative stereo)
- Kd [1]: Not Active

Structure (SMILES): C/C=C(\C)C(=O)O[C@@H]1/C=C\[C@]2(O)C3=CC(=O)O[C@@H](c4ccoc4)[C@]3(C)CC[C@]2(O)[C@]2(C)C(=O)C[C@@]1(C)[C@@H]2CC(=O)OC (relative stereo)
- fold change (FC) [2]: 1.01
- fold change (FC) [3]: 1.03
- fold change (FC) [4]: 0.82
- fold change (FC) [5]: 1.13
- fold change (FC) [6]: 1.18
- fold change (FC) [7]: 0.65
- fold change (FC) [8]: 1.45
- viability at 20 µM [9]: 63.1%
- fold change (FC) [10]: 1.18
- fold change (FC) [11]: 2.12
- Activity [12]: 28.3%
- Activity [13]: 12.3%
- fold change (FC) [14]: 0.92
- fold change (FC) [15]: 1.17
- fold change (FC) [16]: 1
- Activity [17]: 53.1%
- fold change (FC) [18]: 0.93
- fold change (FC) [19]: 0.91
- fold change (FC) [20]: 1.17
- Activity [21]: 8.62%
- Activity [22]: 0%
- Activity [23]: Non-Toxic
- Activity [24]: 16.7%
- fold change (FC) [25]: 1.3
- Activity [26]: Active
- fold change (FC) [27]: 1.21
- inhibition [28]: inactive
- fold change (FC) [29]: 0.84
- fold change (FC) [30]: 1.09
- fold change (FC) [31]: 0.58
- fold change (FC) [32]: 0.97
- fold change (FC) [33]: 0.95

Structure (SMILES): COC(=O)C[C@H]1C(C)(C)[C@H](O)[C@@H]2CC3=C4CC(=O)O[C@@H](c5ccoc5)[C@]4(C)CC[C@@H]3[C@@]1(C)C2=O [PROCERANOLIDE]
- Kd [1]: Not Active
